The source of these data is ChEMBL document CHEMBL1128702, “Structure-activity relationships of the antimalarial agent artemisinin. 2. Effect of heteroatom substitution at O-11: synthesis and bioassay of N-alkyl-11-aza-9-desmethylartemisinins” (J Med Chem, 1995).

Data set [1] has as its system Plasmodium falciparum. The experiment in a line: Relative potency was determined in vitro in paratized human whole blood against drug resistant strain of Plasmodium falciparum strain-Indochina(W-2).
The species named for data set [2] is Homo sapiens. Kind of data set: Relative potency was determined in vitro in paratized human whole blood against […]strain of Plasmodium falciparum in University of mississippi using parasite lactate dehydrogenase assay. In kind it is functional. The method, boiled down: (§1)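 P. falciparum W-2 and D-6 tested at University of Mississippi by Makler parasite lactate dehydrogenase assay: pLDH reduces APAD to APADH (human RBC LDH does so only slowly); APADH detected colorimetrically via nitroblue tetrazolium reduction to blue formazan. Relative potencies derived as for the Walter Reed assay.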

For data set [3], the system named is Plasmodium falciparum. Kind of data set: Relative potency was determined in vitro in paratized human whole blood against drug resistant strain of Plasmodium falciparum strain-Sierra Leone(D-6).
For data set [4], the species on record is Homo sapiens. Kind of data set: Relative potency was determined in vitro in paratized human whole blood against chloroquine sensitive (D-6) strain of Plasmodium falciparum in University of mississippi using parasite lactate dehydrogenase assay. In kind it is functional. In a few lines:
as §1

The species entered for data set [5] is Homo sapiens. Kind of data set: Relative potency was determined in vitro in paratized human whole blood against […]strain of Plasmodium falciparum in WR(Walter Reed) army institute of research. Type of data set: functional.
The nature of data set [6]: Partition coefficient (logP). In kind it is physicochemical. The settings on record: octanol/water. In a few lines:
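log P measured by literature procedures using standard values, also calculated with CLOGP; UV detection at 330 nm for ketone standards and 216 nm for artemisinin derivatives; samples run in triplicate.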

Broadly, the logP is a log measure of how a compound divides between an organic and an aqueous phase.

On to `C[C@@H]1CC[C@H]2CC(=O)N(Cc3ccccc3)C3O[C@@]4(C)CC[C@@H]1[C@]32OO4` (stereo partly drawn), for which the Relative potency in the data set with Plasmodium falciparum [1] was 217%; in the data set listed under Homo sapiens [2] it was 252%; with Plasmodium falciparum [3], 189%; in the data set listed under Homo sapiens [4], 146%; in the data set listed under Homo sapiens [5], 217%.
`C[C@@H]1CC[C@H]2CC(=O)N(Cc3ccc(Cl)cc3)C3O[C@@]4(C)CC[C@@H]1[C@]32OO4` (stereo partly drawn): the Relative potency in the data set on Plasmodium falciparum [1] was found to be 69%; in the data set listed under Homo sapiens [2] it was 311%; with Plasmodium falciparum [3] it was 111%; in the data set listed under Homo sapiens [4], 128%; in the data set listed under Homo sapiens [5], 69%. Also, the logP in data set [6] is 3.96.
For `C[C@@H]1CC[C@H]2CC(=O)N(CCCCCC(=O)O)C3O[C@@]4(C)CC[C@@H]1[C@]32OO4` (stereo partly drawn), the Relative potency is given as 2% with Plasmodium falciparum [1] and 12% in the data set with Plasmodium falciparum [3].
In the data set with Plasmodium falciparum [3], `C[C@@H]1CC[C@H]2CC(=O)N(CCN(C)C)C3O[C@@]4(C)CC[C@@H]1[C@]32OO4` (stereo partly drawn) gave a Relative potency of 37%.
Consider `C[C@@H]1CC[C@H]2CC(=O)N(CCc3ccccc3)C3O[C@@]4(C)CC[C@@H]1[C@]32OO4` (stereo partly drawn), for which the Relative potency with Plasmodium falciparum [1] was determined as 143%; in the data set listed under Homo sapiens [2], 204%; with Plasmodium falciparum [3], 197%; in the data set filed under Homo sapiens [4], 187%; in the data set filed under Homo sapiens [5] it was 143%. In data set [6], this compound came in with a logP of 3.5.
In the case of `CC(C)CN1C(=O)C[C@@H]2CC[C@@H](C)[C@@H]3CC[C@@]4(C)OO[C@@]23C1O4` (stereo partly drawn), the Relative potency came out at 105% in the data set on Plasmodium falciparum [1]; 227% in the data set listed under Homo sapiens [2]; 145% in the data set on Plasmodium falciparum [3]; 155% in the data set listed under Homo sapiens [4]; 105% in the data set listed under Homo sapiens [5]. Moreover, the logP in data set [6] stood at 3.01.
In data set [6], `C[C@@H]1CC[C@H]2CC(=O)N(CC(=O)O)C3O[C@@]4(C)CC[C@@H]1[C@]32OO4` (stereo partly drawn) had a logP of 1.69. In the data set on Plasmodium falciparum [3], this compound gave a Relative potency of 6%.
As to `CC(C)CCN1C(=O)C[C@@H]2CC[C@@H](C)[C@@H]3CC[C@@]4(C)OO[C@@]23C1O4` (stereo partly drawn), the Relative potency in the data set with Plasmodium falciparum [1] was 92%; with Plasmodium falciparum [3], 149%. For the same compound, the logP in data set [6] was found to be 3.54.
With `CCCN1C(=O)C[C@@H]2CC[C@@H](C)[C@@H]3CC[C@@]4(C)OO[C@@]23C1O4` (stereo partly drawn), the Relative potency in the data set with Plasmodium falciparum [1] worked out at 111%; with Plasmodium falciparum [3] it was 75%. Moreover, the logP in data set [6] was 2.61.
With `C[C@@H]1CC[C@H]2CC(=O)N(CCCc3ccccc3)C3O[C@@]4(C)CC[C@@H]1[C@]32OO4` (stereo partly drawn), the Relative potency in the data set with Plasmodium falciparum [1] worked out at 105%; in the data set listed under Homo sapiens [2], 281%; with Plasmodium falciparum [3], 205%; in the data set filed under Homo sapiens [4], 147%; in the data set listed under Homo sapiens [5], 105%. For the same compound, the logP in data set [6] turned out to be 4.03.
Regarding `C[C@@H]1CC[C@H]2CC(=O)N(C)C3O[C@@]4(C)CC[C@@H]1[C@]32OO4` (stereo partly drawn), the figures for the Relative potency in the data set with Plasmodium falciparum [1] and in the data set with Plasmodium falciparum [3] were 500% and 213%, respectively. The logP in data set [6] was 1.55.
For `CCCCCN1C(=O)C[C@@H]2CC[C@@H](C)[C@@H]3CC[C@@]4(C)OO[C@@]23C1O4` (stereo partly drawn) the same measures were 63%, 110% and 3.67.
In the case of `C[C@@H]1CC[C@H]2[C@@H](C)C(=O)O[C@@H]3O[C@@]4(C)CC[C@@H]1[C@]32OO4` [ARTEMISININ], the Relative potency in the data set on Plasmodium falciparum [1] and in the data set on Plasmodium falciparum [3] was 100% in each case.
